From ChEMBL document CHEMBL1143027, “An efficient synthesis of 3-fluoro-5-thio-xylofuranosyl nucleosides of thymine, uracil, and 5-fluorouracil as potential antitumor or/and antiviral agents” (Bioorg Med Chem, 2007) come the findings set out here.

Values joined by “and” are separate entries in the source; they are usually repeats but may differ in a detail not shown here. Identical values can stand only once.

In data set [1] the test system is Rotavirus. Nature of the data set: Antiviral activity against rotavirus RF in human Caco-2 cells after neutralization of virus in solution pre-incubated with compound for 12 hrs before infection. In kind it is functional, organism-based. In outline:
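Rotavirus RF (grown on Caco-2 with trypsin, 1.5 TCID50/mL, 100 µL per well) pre-incubated 12 h with 3-fold compound dilutions (initial 0.5 mg/mL) in trypsin-containing DMEM, then added to Caco-2 monolayers at 37 °C, 5% CO2. Infected treated wells (n=6) compared with virus-only wells (n=6). IC50 read from the concentration–effect curve.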

Data set [2] can be described thus: Selectivity index, Ratio of CC50 for human Caco-2 cells to IC50 for rotavirus RF in human Caco2 cells after neutralization of virus in solution before infection. In kind it is functional. An outline of the steps:
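Ratio of Caco-2 CC50 (72 h crystal violet assay) to rotavirus IC50 from the 12 h pre-attachment neutralization assay.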

Data set [3] concerns Rotavirus. The experiment in a line: Antiviral activity against rotavirus RF infected human Caco-2 cells following viral attachment after 72 hrs. Conditions: Caco-2, 72 h. In kind it is functional, organism-based. An outline of the steps: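 Washed Caco-2 monolayers exposed to rotavirus RF (1.5 TCID50/mL) for 1 h at 37 °C, 5% CO2 to allow attachment. Unbound virus washed off with plain DMEM, then 3-fold compound dilutions (initial 0.5 mg/mL) added at once. Infected wells (n=6) compared with virus-only controls (n=6). IC50 read from the curve.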

Data set [4] in a line: Selectivity index, Ratio of CC50 for human Caco-2 cells to IC50 for rotavirus RF infected human Caco2 cells after viral attachment. In kind it is functional. In outline: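 Ratio of Caco-2 CC50 (72 h crystal violet assay) to rotavirus IC50 from the post-attachment infectivity assay.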
A short description of data set [5]: Cytotoxicity against human H4 cells after 72 hrs. In kind it is cell-based. An outline of the steps:
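H4 human fetal small intestine cells grown in DMEM with 5% fetal calf serum and L-glutamine (2 mmol/L). Cells were exposed to 3-fold serial dilutions starting at 0.5 mg/mL (DMSO stock, final DMSO <0.1%) at 37 °C for 72 h. Treated (n = 2) vs control (n = 24) wells; CC50 from concentration–effect curve.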

Data set [6] deals with Caco-2. The experiment in a line: Cytotoxicity against human Caco-2 cells after 72 hrs. In kind it is functional. The note with it: Caco-2, 72 h. An outline of the steps:
(§1)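 Cells grown in DMEM with 5% FCS and L-glutamine, then seeded in 96-well plates. Treated with 3-fold serial dilutions (initial 0.5 mg/mL; DMSO stocks, final DMSO <0.1%) for 72 h at 37 °C. Treated wells (n=2) compared with controls (n=24). CC50 read from the concentration–effect curve.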

A short description of data set [7]: Cytotoxicity against human skin melanoma cells after 72 hrs. In kind it is functional. Conditions: Melanoma cell. An outline of the steps: as §1
The subject of data set [8] is MCF7. The experiment in a line: Cytotoxicity against human MCF7 cells after 72 hrs. In kind it is functional. The note with it: MCF7, 72 h. In outline: as §1
Data set [9] deals with H4. Nature of the data set: Selectivity index, Ratio of CC50 for human H4 cells to CC50 for human Caco-2 cells. In kind it is functional. An outline of the steps: (§2)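 Tumor selectivity index: CC50 on normal fetal intestinal H4 cells divided by CC50 on the named tumor line, both from the 72 h crystal violet cytotoxicity assay.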
Data set [10] deals with H4. Nature of the data set: Selectivity index, Ratio of CC50 for human H4 cells to CC50 for human skin melanoma cells. In kind it is functional. An outline of the steps: as §2
The test system of data set [11] is MCF7. Nature of the data set: Selectivity index, Ratio of CC50 for human H4 cells to CC50 for human MCF7 cells. In kind it is functional. In outline:
as §2

For data set [12], the system named is Caco-2. The experiment in a line: Growth inhibition of human Caco-2 cells after 10 days. In kind it is functional, cell-based. Conditions: Caco-2, 240 h. An outline of the steps: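 Caco-2 cells seeded at 10 cells/well in DMEM/10% FBS with 3-fold compound dilutions (initial 0.5 mg/mL), six wells per series. Incubated 10 days at 37 °C in a humidified incubator, then colonies counted. Colony number in treated wells (n=2) compared with controls (n=24). IC50 read from the concentration–effect curve.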

For orientation: IC50 means the concentration that gives 50% inhibition. As usually defined, the CC50 is the concentration giving 50% cytotoxicity. A higher CC50 goes with better tolerance by the cells. On to `CC(=O)O[C@@H]1[C@@H](F)[C@@H](CSC(C)=O)O[C@H]1n1cc(C)c(=O)[nH]c1=O`, for which the IC50 is 2 µg/mL and 5.55 µM in the data set on Rotavirus [1]; 16.6 µM and 6 µg/mL with Rotavirus [3]; 1.9 µM with Caco-2 [12]. Also, the “Ratio CC50/IC50” value in data set [2] is listed as 10; in data set [4], 3.33. In [5], this molecule had a CC50 at 72 h of 139 µM. In addition, the values for the CC50 (in the data set with Caco-2 [6]; in data set [7]; with MCF7 [8]) were 55.5 µM, 278 µM and 278 µM, respectively. Further, the results for the Selectivity index in the data set with H4 [9], in the data set with H4 [10] and in the data set with MCF7 [11] were 2.5, 0.5 and 0.5, respectively.
Take `CC(=O)O[C@@H]1[C@@H](F)[C@@H](CSC(C)=O)O[C@H]1n1cc(F)c(=O)[nH]c1=O`: the IC50 was 6 µg/mL and 16.5 µM with Rotavirus [1]; 16.5 µM and 6 µg/mL with Rotavirus [3]; 16.5 µM in the data set with Caco-2 [12]. For the same molecule, the “Ratio CC50/IC50” value in data set [2] and in data set [4] was 3.33 in each case. Besides, the CC50 at 72 h in data set [5] stood at 1370 µM. Moreover, the CC50 in the data set on Caco-2 [6] is 54.9 µM; in data set [7], 16.5 µM; in the data set on MCF7 [8], 1370 µM. The Selectivity index is listed as 25 in the data set with H4 [9], 83.2 with H4 [10] and 1 in the data set on MCF7 [11].
For the molecule `CC(=O)O[C@@H]1[C@@H](F)[C@@H](CSC(C)=O)O[C@H]1n1ccc(=O)[nH]c1=O`, the IC50 was 6 µg/mL and 17.3 µM in the data set on Rotavirus [1]; 17.3 µM and 6 µg/mL in the data set on Rotavirus [3]; 5.8 µM with Caco-2 [12]. For the same molecule, the “Ratio CC50/IC50” value in data set [2] and in data set [4] was 3.33 throughout. Also, in [5], half-maximal cytotoxicity (CC50 at 72 h) was put at 1440 µM. The results for the cytotoxic concentration (CC50) (in the data set with Caco-2 [6]; in data set [7]; in the data set on MCF7 [8]) were 57.8 µM, 17.3 µM and 289 µM, respectively. Further, the Selectivity index in the data set on H4 [9] is listed as 25; with H4 [10], 83.5; in the data set on MCF7 [11], 5.
In data set [5], `O=c1[nH]cc(F)c(=O)[nH]1` [FLUOROURACIL] registered a CC50 at 72 h of 3840 µM. Besides, the half-maximal cytotoxic concentration (CC50) in the data set on Caco-2 [6] worked out at 384 µM; in [7], 46.1 µM; with MCF7 [8] it was 769 µM. The figures for the Selectivity index in the data set on H4 [9], with H4 [10] and in the data set on MCF7 [11] were 10, 83.4 and 5, respectively. In the data set with Caco-2 [12], this molecule registered an IC50 of 1.5 µM.
As for `Cc1cn([C@H]2C[C@H](N=[N+]=[N-])[C@@H](CO)O2)c(=O)[nH]c1=O` [ZIDOVUDINE], the IC50 in the data set with Rotavirus [1] was 20 µg/mL and 74.8 µM; with Rotavirus [3], 22.4 µM and 6 µg/mL. Further, the “Ratio CC50/IC50” value is given as 0.75 in data set [2] and 2.5 in data set [4].
